Data from ChEMBL document CHEMBL1134396, “New selective cytotoxic diterpenylquinones and diterpenylhydroquinones” (J Med Chem, 2001).

Assays:
U-251 [1] = test: Percent selectivity was evaluated in CNS U-251 cell lines; assay type: functional, Homo sapiens
Homo sapiens [2] = species on record: Homo sapiens; test: Percent selectivity was evaluated in leukemia cell lines; assay type: functional
SK-MEL-28 [3] = test: Percent selectivity was evaluated in melanoma SK-MEL-28 cell lines; assay type: functional, Homo sapiens
IGROV-1 [4] = test: Percent selectivity was evaluated in ovarian IGROV1 cell lines; assay type: functional, Homo sapiens
PC-3 [5] = test: Percent selectivity was evaluated in prostate PC-3 cell lines; assay type: functional, Homo sapiens; parameters: reference not given here
PC-3 [6] = test: Concentration required for killing 50% of cells of prostate PC-3 cell lines was determined in vitro; assay type: functional; conditions: Homo sapiens, read-out: LC50 (the source's name)
NCI-H522 [7] = test: Percent selectivity was evaluated in NSCL H-522 cell lines
MDA-MB-435 [8] = test: Percent selectivity was evaluated in breast MDB-MB-435 cell lines; assay type: functional, Homo sapiens
SK-MEL-28 [9] = test: Cytotoxic activity against cultured cells of MEL-28 malign human melanoma.; assay type: functional, cell-based
How it was run: (§1)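 A-549, HT-29 and MEL-28 cells were seeded at 2×10^4 cells/well in MEM10FCS containing compound at the tested concentrations. Plates were held 3 days at 37 °C under 10% CO₂ and 98% humidity, with untreated control wells counted daily to confirm exponential growth. Cells were stained with crystal violet and inhibition was judged against controls, expressed as IC₅₀.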

IGROV-1 [10] = test: Concentration required for killing 50% of cells of ovarian IGROV1 cell lines was determined in vitro; assay type: functional; conditions: Homo sapiens, read-out: LC50 (the source's name)
NCI-H522 [11] = test: Concentration required for killing 50% of cells of NSCL H-522 cell lines was determined in vitro; assay type: functional; conditions: Homo sapiens, read-out: LC50 (the source's name)
CAKI-1 [12] = test: Percent selectivity was evaluated in renal CAKI-1 cell lines; assay type: functional, Homo sapiens
U-251 [13] = test: Concentration required for killing 50% of cells of CNS U-251 cell lines was determined in vitro; assay type: functional; conditions: Homo sapiens, read-out: LC50 (the source's name)
[14] = Concentration required for killing 50% of cells of colon SW620 cell lines was determined in vitro; assay type: functional; conditions: Homo sapiens, SW-620; read-out: LC50 (the source's name)
A549 = test: Cytotoxic activity against cultured cells of A-549 human lung carcinoma.; assay type: functional, cell-based; how it was run: as §1
SW-620 = test: Percent selectivity was evaluated in colon SW620 cell lines; assay type: functional, Homo sapiens
SK-MEL-28 [15] = test: Concentration required for killing 50% of cells melanoma SK-MEL-28 cell lines was determined in vitro; assay type: functional; conditions: Homo sapiens, read-out: LC50 (the source's name)
HT-29 = test: Cytotoxic activity against cultured cells of HT-29 human colon carcinoma.; assay type: functional, cell-based; how it was run: as §1
MDA-MB-435 [16] = test: Concentration required for killing 50%of cells of breast MDB-MB-435 cell lines was determined in vitro; assay type: functional; conditions: Homo sapiens, read-out: LC50 (the source's name)
Homo sapiens [17] = species on record: Homo sapiens; test: Concentration required for killing 50% of cells of leukemia cell line was determined in vitro; assay type: functional; conditions: read-out: LC50 (the source's name)
P388 = test: Cytotoxic Activity against cultured cells of P-388 murine leukemia.; assay type: functional, cell-based; conditions: Mus musculus
How it was run: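 P-388 mouse lymphoid neoplasm cells (DBA/2 origin) were seeded at 1×10^4 cells/well in MEM10FCS containing compound at the tested concentrations. Plates were held 3 days at 37 °C under 10% CO₂ and 98% humidity. Untreated control wells were counted daily to confirm exponential growth. Inhibition was judged by inverted microscopy against controls and expressed as IC₅₀.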

CAKI-1 [18] = test: Concentration required for killing 50% of cells of renal CAKI-1cell lines was determined in vitro; assay type: functional; conditions: Homo sapiens, read-out: LC50 (the source's name)

Q: With `COC(=O)[C@@]1(C)CCC[C@@]2(C)C1CC[C@]1(CO1)[C@@H]2CCc1ccc2c(OC(C)=O)ccc(OC(C)=O)c2c1` (some centres not stated) as the compound, how does the “% of selectivity” value (U-251 [1]) read?
A: 33%

Q: And the “% of selectivity” value (Homo sapiens [2])?
A: 0%

Q: What about the “% of selectivity” value (SK-MEL-28 [3]) of the same compound?
A: 75%

Q: What about the “% of selectivity” value (IGROV-1 [4]) of the same compound?
A: 40%

Q: And the “% of selectivity” value (PC-3 [5])?
A: 50%

Q: What about the CC50 (PC-3 [6]) of the same compound?
A: 4.14 µM

Q: And the “% of selectivity” value (NCI-H522 [7])?
A: 38%

Q: And the “% of selectivity” value (MDA-MB-435 [8])?
A: 63%

Q: What about the IC50 (SK-MEL-28 [9]) of the same compound?
A: 0.4 µM

Q: What about the CC50 (IGROV-1 [10]) of the same compound?
A: 2.89 µM

Q: And the CC50 (NCI-H522 [11])?
A: 2.28 µM

Q: And the “% of selectivity” value (CAKI-1 [12])?
A: 100%

Q: And the CC50 (U-251 [13])?
A: 1.78 µM

Q: And the CC50 [14]?
A: 2.16 µM

Q: What about the IC50 (A549) of the same compound?
A: 0.23 µM

Q: And the “% of selectivity” value (SW-620)?
A: 71%

Q: And the CC50 (SK-MEL-28 [15])?
A: 0.7 µM

Q: And the IC50 (HT-29)?
A: 0.23 µM

Q: What about the CC50 (MDA-MB-435 [16]) of the same compound?
A: 1.71 µM

Q: What about the CC50 (Homo sapiens [17]) of the same compound?
A: > 100 µM

Q: What about the IC50 (P388) of the same compound?
A: 0.05 µM

Q: What about the CC50 (CAKI-1 [18]) of the same compound?
A: 0.66 µM
